Screens: PubChem BioAssay, Broad Institute
In the library only some 2.1% were active in any assay of this set; here they are far more common.
FN deposition inh – fibronectin deposition inhibition | AH1F fibroblasts, Alexa488-fibronectin deposition fluorescence, overnight | inhibition, % at 12.6 µM | 350,000 compounds, 0.086% hits | AID 743247;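 active means mean inhibition across replicates of 30% or more, regardless of how many single replicates reach that level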;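 further: positive control wells lacked labelled fibronectin entirely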
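Material: AH1F fibroblasts assembling fluorescent fibronectin matrix; amount: 10000 AH1F cells/well; medium: DMEM, 2% serum; reagent: Alexa488-fibronectin, 24 nM final in well; dosing: single compound dose, delivered by pin transfer; incubation: 1 h adhesion, overnight exposure; detection: fluorescence after three HBSS washes, excitation 485 nm, emission 525 nm; measure: fibronectin deposition inhibition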
PAX8 inh HTS – inhibitors of PAX8 transcriptional activity in RMG-I cells | inhibition, % at 12.6 µM | 360,000 compounds, 1.2% hits | RMG-I TPO-luciferase reporter, SteadyGlo, 24 h;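 active means mean replicate inhibition at least 60% with every replicate also reaching 60%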;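 further: luciferase light reporting Pax8 driven TPO promoter activity; plate controls were median of neutral control wells for no effect and mitoxantrone controls for full effect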
EBV LMP1 NFkB – inhibitors of Epstein-Barr LMP1-induced NF-kappaB reporter | 350,000 compounds, 0.69% hits | LMP1-induced NF-kappaB luciferase reporter cells, luminescence | inhibition, % at 12.5 µM | AID 504558; in the data active means inhibition above about 41%;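 further: 0% = neutral control wells and 100% = reference inhibitor control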
aSyn 5UTR inh – MLPCN primary screen, SNCA 5' untranslated region. alpha-synuclein 5'UTR reporter, inhibitor activity. inhibition, % (tested at 7.5 µM). 300,000 compounds, 0.82% hits. AID 1813; in the data active means inhibition above about 60%;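 further: H4 neuroglioblastoma cells stably carrying SNCA 5'UTR luciferase fusion; 0% = DMSO wells and 100% = positive control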
EWS-Fli block – EWS/Fli transcriptional activity inhibition | A673 NR0B1-luciferase reporter, viability-normalised | inhibition, % at 12.6 µM | 350,000 compounds, 0.67% hits;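 active means mean inhibition of at least 50% after viability correction, with every replicate also passing that limit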;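 further: firefly luciferase signal divided by Alamar Blue viability fluorescence both relative to DMSO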
Shn3 3UTR inh – reduces Shn3 3'UTR luciferase signal in osteoblasts | Clone20 osteoblast Shn3 3'UTR firefly luciferase, 24 h | 360,000 compounds, 0.52% hits | inhibition, % at 12.5 µM;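 active means mean inhibition of at least 75% with every replicate also reaching 75%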;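 further: 0% = median of neutral control wells and 100% = pilot-screen positive control compound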
* marks the source's active call; other numbers are inactive results; nt = no result shown.

SMILES	FN deposition inh	PAX8 inh HTS	EBV LMP1 NFkB	aSyn 5UTR inh	EWS-Fli block	Shn3 3UTR inh
O=c1cc(NCc2ccccc2)nc2ccccn12	5.3	-36.1	-20.5	-33.4	-49.2	-2.7
Cn1c(CCN2CCCCC2)nc2cc(NS(=O)(=O)c3ccccc3)ccc21	-2.2	nt	8.3	21.7	nt	12.4
CCn1c2ccccc2c2cc(NC(=O)COc3ccccc3OC)ccc21	nt	nt	3.5	24.4	nt	11.3
COc1ccccc1CC(=O)OC(C)C(=O)Nc1ccc(S(=O)(=O)N2CCCCC2)cc1 (stereo unspecified)	45.7*	7.1	-2.6	nt	1.9	-4.1
CCCN1[C@@H]2c3ccc(-c4ccc(OC)cc4)c(=O)n3C[C@H]1[C@H](CO)[C@H]2C(=O)NCC	nt	nt	nt	nt	-18.9	nt
COc1ccc(CNCCNC(=O)c2nonc2N)cc1OC	nt	nt	-6.2	-10.9	nt	31.5
COc1ccc(NC(=O)Nc2ccc3c(c2)C(=O)N([C@@H](C)CO)C[C@H](C)[C@@H](CN(C)C(=O)Nc2c(C)noc2C)OCCCC[C@H](C)O3)cc1	7.0	nt	nt	nt	-0.9	nt
COc1cc(/C=C2/SC(=S)N(Cc3ccccc3)C2=O)ccc1OS(C)(=O)=O	10.8	10.6	39.5	-35.3	6.9	-2.6
C[C@@H]1CN([C@H](C)CO)C(=O)c2cccc(NC(=O)c3nc4ccccc4s3)c2O[C@H]1CN(C)Cc1ccncc1	nt	23.3	nt	nt	5.8	nt
CCOC(=O)c1cc([N+](=O)[O-])c([N+](=O)[O-])cc1NC(C)=O	-2.1	23.3	21.8	7.1	62.5*	98.1*
CS(=O)(=O)Nc1ccc2c(c1)[C@@H]1C[C@H](CC(=O)NCc3ccc(Oc4ccccc4)cc3)O[C@@H](CO)[C@@H]1O2	-12.3	85.0*	nt	nt	42.8	nt
CCc1ccc(C(=O)COC(=O)c2cccc(N3C(=O)c4c(C)nc5ccccc5c4C3=O)c2)cc1	-12.5	-19.4	44.5*	43.0	nt	-16.8
O=C(C[C@@H]1C[C@H]2c3cc(NC(=O)Cc4ccncc4)ccc3O[C@H]2[C@@H](CO)O1)NCc1ccc(-c2ccccc2)cc1	nt	42.7	nt	nt	30.2	nt
Cc1ccc(-c2ccc3c(c2)O[C@@H](CN(C)Cc2ccncc2)[C@H](C)CN([C@H](C)CO)S3(=O)=O)cc1	19.6	nt	nt	nt	74.2*	nt
Cc1cccc(-c2ccc([C@H]3[C@H]4CN(C(=O)c5ccc6c(c5)OCO6)CCCCN4[C@H]3CO)cc2)c1	nt	19.3	nt	nt	16.9	nt
CC1Cc2ccccc2N1C(=S)NC(=O)c1ccc(Cl)cc1Cl (stereo unspecified)	4.7	62.5*	10.7	-38.8	17.4	-13.3
COc1ccc(NC(=O)Nc2ccc3c(c2)C(=O)N([C@@H](C)CO)C[C@@H](C)[C@@H](CN(C)Cc2ccc(Cl)c(Cl)c2)OCCCC[C@@H](C)O3)cc1	nt	75.1*	nt	nt	-1.9	nt
C[C@H](CO)N1C[C@H](C)[C@H](CN(C)Cc2ccc(C(F)(F)F)cc2)OCCCC[C@H](C)Oc2ccc(NC(=O)CCC(F)(F)F)cc2C1=O	nt	76.9*	nt	nt	4.3	nt
COc1cc2c(=O)n(CC3CCCO3)c(=O)n(CC(=O)Nc3cccc(Cl)c3)c2cc1OC (stereo unspecified)	nt	nt	84.6*	16.3	nt	6.7
COc1ccccc1NC(=S)N(Cc1ccco1)Cc1cc2cc(C)c(C)cc2[nH]c1=O	10.4	28.4	4.5	91.0*	39.2	9.2
Cc1noc(C)c1NC(=O)Nc1ccc2c(c1)C(=O)N([C@@H](C)CO)C[C@H](C)[C@@H](CN(C)Cc1ccc(C(F)(F)F)cc1)OCCCC[C@H](C)O2	nt	-14.5	nt	nt	13.2	nt
CN(C)c1ccc(CCc2ccc(N)cc2)cc1	8.3	-12.9	13.0	84.1*	36.9	32.3
CCCNC(=O)Nc1ccc2c(c1)OC[C@H](C)N(Cc1ccc(-c3ccccn3)cc1)C[C@@H](C)[C@@H](OC)CN(C)C2=O	-3.9	100.1*	nt	nt	23.6	nt
COc1ccc(-c2csc3ncnc(Nc4ccc(O)cc4)c23)cc1	6.2	6.1	18.3	44.1	10.5	18.6
C[C@H]1CN([C@@H](C)CO)C(=O)Cc2cc(NC(=O)Nc3ccc(C(F)(F)F)cc3)ccc2O[C@H]1CN(C)S(=O)(=O)c1ccc(F)cc1	nt	39.6	nt	nt	54.1*	nt
SMILES	FN deposition inh	PAX8 inh HTS	EBV LMP1 NFkB	aSyn 5UTR inh	EWS-Fli block	Shn3 3UTR inh
Cc1ccc(CN=C(N)Nc2nc(C)cc(C)n2)cc1	-2.6	15.5	-1.8	117.0*	40.4	30.8
COc1ccc2c(c1)OC/C(=C/c1cccs1)C2=O	0.7	111.7*	-29.3	-151.3	-26.3	-134.3
COc1cccc(NC(=O)c2nc(S(C)(=O)=O)ncc2Cl)c1	4.9	11.3	-4.9	-25.8	59.1*	96.6*
COc1ccc(-c2coc3cc4oc(=O)c5ccccc5c4cc23)cc1F	-4.4	3.5	12.1	81.1*	nt	-1.6
CC(=O)N1[C@H](CO)[C@@H](c2ccccc2)[C@@H]1CN(C)C(=O)c1ccccc1F	1.7	4.2	nt	nt	-5.3	nt
CC(C)NC(=O)N(C)C[C@@H]1Oc2ccc(N(C)C)cc2CC(=O)N(C)C[C@@H]1C	-17.8	nt	nt	nt	nt	nt
C(#Cc1ccccc1)C[N+]1(CC#Cc2ccccc2)CCCCC1	8.4	38.3	-4.8	27.7	17.3	86.0*
